pIC50: −log10 of the molar value. Calls of active or inactive are those of the source. The rule behind the calls is not given here.
What was measured:
HeLa [1] = test: Induction of apoptosis in human HeLa cells at 20 uM after 24 hrs using PI staining by flow cytometry relative to control; format: functional
HeLa [2] = test: Cytotoxicity against human HeLa cells assessed as growth inhibition at 20 uM after 48 hrs by MTT assay; format: functional; conditions: read-out: GI
Outline: (§1)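 Single-concentration screen at 20 µM. Cell growth inhibition read by standard MTT assay after 48 h treatment and expressed as inhibition ratio.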

HeLa [3] = test: Cytotoxicity against human HeLa cells assessed as growth inhibition after 48 hrs by MTT assay; format: functional, cell-based
Outline: (§2)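 Dose-response MTT assay, 48 h exposure. Compounds run at multiple concentrations; IC50 taken as the concentration giving 50% growth inhibition. HEK-293T (human embryonic kidney cells transformed with adenovirus 5 DNA and SV40 large T-antigen) served as the normal-cell model.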

A549 [4] = test: Cytotoxicity against human A549 cells assessed as growth inhibition at 20 uM after 48 hrs by MTT assay; format: functional; conditions: for inhibition of growth at 20 µM: A549, 48 h, read-out: GI; outline: as §1
MDA-MB-231 [5] = test: Cytotoxicity against human MDA-MB-231 cells assessed as growth inhibition at 20 uM after 48 hrs by MTT assay; format: functional; conditions: MDA-MB-231, 48 h, read-out: GI; outline: as §1
A549 [6] = test: Cytotoxicity against human A549 cells assessed as growth inhibition after 48 hrs by MTT assay; format: functional, cell-based; conditions: for pIC50: A549, 48 h; outline: as §2
MDA-MB-231 [7] = test: Cytotoxicity against human MDA-MB-231 cells assessed as growth inhibition after 48 hrs by MTT assay; format: functional, cell-based; conditions: for pIC50: MDA-MB-231, 48 h; outline: as §2
HEK-293T = test: Cytotoxicity against human HEK293T cells assessed as growth inhibition after 48 hrs by MTT assay; format: cell-based; outline: as §2
[8] = target: Induced myeloid leukemia cell differentiation protein Mcl-1 (Homo sapiens) (UniProt Q07820); test: Inhibition of mouse/human MCL1 expressed in Escherichia coli BL21 at 1 uM to 50 uM using FAM-labeled Bid-BH3 as tracer by fluorescence polarization assay
HeLa [9] = test: Induction of apoptosis in human HeLa cells assessed as sub-diploid DNA content at 20 uM after 24 hrs using PI staining by flow cytometry (reference value: 6%); format: functional
HeLa [10] = test: Induction of apoptosis in human HeLa cells assessed as increase in level of cleaved caspase-3 at 20 uM after 12 hrs by immunoblotting; format: functional, cell-based
[11] = target: Induced myeloid leukemia cell differentiation protein Mcl-1 (Homo sapiens) (UniProt Q07820); test: Inhibition of mouse/human MCL1 expressed in Escherichia coli BL21 at 50 uM using FAM-labeled Bid-BH3 as tracer by fluorescence polarization assay
HeLa [12] = test: Induction of apoptosis in human HeLa cells assessed as increase in level of cleaved PARP at 20 uM after 12 hrs by immunoblotting; format: functional, cell-based

O=C(Cn1cnc2sc3c(c2c1=O)CCCCC3)N/N=C/c1ccc(Cl)c([N+](=O)[O-])c1
Activity (HeLa [1]): 6% | inhibition of growth at 20 µM (HeLa [2]): 96% | pIC50 (HeLa [3]): 5.22 | growth inhibition (GI) (A549 [4]): inactive | inhibition of growth at 20 µM (MDA-MB-231 [5]): 66% | pIC50 (A549 [6]): < 4.30 | pIC50 (MDA-MB-231 [7]): 4.64 | pIC50 (HEK-293T): < 4.30 | inhibition [8]: inactive

Cc1cc(-c2csc3ncn(CC(=O)N/N=C/c4ccc(Cl)c(F)c4)c(=O)c23)ccc1Cl
inhibition of growth at 20 µM (HeLa [2]): 52% | pIC50 (HeLa [3]): 4.82 | growth inhibition (GI) (HeLa [3]): Dose-dependent effect | inhibition of growth at 20 µM (A549 [4]): 51% | inhibition of growth at 20 µM (MDA-MB-231 [5]): 74% | growth inhibition (GI) (A549 [6]): Dose-dependent effect | pIC50 (A549 [6]): 4.77 | Activity (HeLa [9]): 27% | Activity (HeLa [10]): Active | growth inhibition (GI) (MDA-MB-231 [7]): Dose-dependent effect | pIC50 (MDA-MB-231 [7]): 4.80 | inhibition [11]: 40% | pIC50 (HEK-293T): < 4.30 | inhibition [8]: inactive | Activity (HeLa [12]): Active

O=C(Cn1cnc2scc(-c3ccccc3)c2c1=O)N/N=C/c1ccc(Cl)c([N+](=O)[O-])c1
Activity (HeLa [1]): 8% | inhibition of growth at 20 µM (HeLa [2]): 64% | pIC50 (HeLa [3]): 4.96 | growth inhibition (GI) (HeLa [3]): Dose-dependent effect | inhibition of growth at 20 µM (A549 [4]): 66% | inhibition of growth at 20 µM (MDA-MB-231 [5]): 29% | growth inhibition (GI) (A549 [6]): Dose-dependent effect | pIC50 (A549 [6]): 4.80 | growth inhibition (GI) (MDA-MB-231 [7]): Dose-dependent effect | pIC50 (MDA-MB-231 [7]): 4.70 | pIC50 (HEK-293T): < 4.30 | inhibition [8]: inactive

O=C(Cn1cnc2scc(-c3ccc(Cl)cc3)c2c1=O)N/N=C/c1ccc(Cl)c([N+](=O)[O-])c1
inhibition of growth at 20 µM (HeLa [2]): 74% | pIC50 (HeLa [3]): 4.96 | growth inhibition (GI) (HeLa [3]): Dose-dependent effect | inhibition of growth at 20 µM (A549 [4]): 58% | inhibition of growth at 20 µM (MDA-MB-231 [5]): 78% | growth inhibition (GI) (A549 [6]): Dose-dependent effect | pIC50 (A549 [6]): 4.70 | Activity (HeLa [9]): 22% | Activity (HeLa [10]): Active | growth inhibition (GI) (MDA-MB-231 [7]): Dose-dependent effect | pIC50 (MDA-MB-231 [7]): 4.49 | pIC50 (HEK-293T): < 4.30 | inhibition [8]: inactive | Activity (HeLa [12]): Active

Reference: ChEMBL document CHEMBL1909506, “Synthesis and anti-tumor activities of N'-benzylidene-2-(4-oxothieno[2,3-d]pyrimidin-3(4H)-yl)acetohydrazone derivatives” (Bioorg Med Chem Lett, 2011)
